Columns and labels:
Lethal factor = molecular target: T1, Lethal factor (Bacillus anthracis, UniProt P15917); assay: Inhibition of Bacillus anthracis lethal factor using MCA-KKVYPYPME[dnp]Kamide peptide substrate after 30 mins by FRET assay
T1 sequence (P15917 whole entry): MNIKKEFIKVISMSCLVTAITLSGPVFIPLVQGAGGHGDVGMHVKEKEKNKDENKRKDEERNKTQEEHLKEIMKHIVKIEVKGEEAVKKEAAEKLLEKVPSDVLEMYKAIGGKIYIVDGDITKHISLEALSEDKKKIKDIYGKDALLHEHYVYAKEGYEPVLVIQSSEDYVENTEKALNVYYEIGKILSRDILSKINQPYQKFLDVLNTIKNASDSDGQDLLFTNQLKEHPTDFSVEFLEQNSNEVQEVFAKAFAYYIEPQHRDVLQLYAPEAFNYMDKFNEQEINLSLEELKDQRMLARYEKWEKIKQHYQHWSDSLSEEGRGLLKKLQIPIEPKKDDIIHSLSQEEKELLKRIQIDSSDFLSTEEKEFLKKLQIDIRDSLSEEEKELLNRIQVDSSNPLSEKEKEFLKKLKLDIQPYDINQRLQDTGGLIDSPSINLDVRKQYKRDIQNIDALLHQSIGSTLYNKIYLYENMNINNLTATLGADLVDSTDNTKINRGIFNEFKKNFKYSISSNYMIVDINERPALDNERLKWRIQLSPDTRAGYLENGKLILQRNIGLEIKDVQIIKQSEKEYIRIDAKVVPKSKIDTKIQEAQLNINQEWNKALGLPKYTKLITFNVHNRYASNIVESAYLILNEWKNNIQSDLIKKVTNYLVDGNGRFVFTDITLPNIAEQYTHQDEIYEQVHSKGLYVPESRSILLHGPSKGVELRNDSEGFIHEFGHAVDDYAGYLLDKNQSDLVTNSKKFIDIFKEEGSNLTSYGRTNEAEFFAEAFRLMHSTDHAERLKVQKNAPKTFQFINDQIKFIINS

[1] = molecular target: Botulinum neurotoxin type A (Clostridium botulinum, UniProt P0DPI0); assay: Inhibition of Clostridium botulinum BoNT/A light chain-mediated SNAP-25 substrate cleavage after 40 mins by FRET assay
Summary of the method: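 Recombinant BoNT/A LC at 2 nM was incubated with 20 μM SNAP-25 peptide (AA 187–203, DnpK/daciaC-labelled) for 40 min at 37 °C. Cleaved-substrate fluorescence was read at 485 nm with excitation at 398 nm. IC50 is the compound concentration giving 50% inhibition, averaged over two experiments.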

[2] = molecular target: T2, Lethal factor (Bacillus anthracis) (UniProt P15917); assay: Inhibition of Bacillus anthracis lethal factor using MCA-KKVYPYPME[dnp]Kamide peptide substrate at 100 uM after 30 mins by FRET assay
T2 sequence (whole entry): T1 sequence (P15917 whole entry)

Sequence of Botulinum neurotoxin type A (P0DPI0 2-448 limits assumed): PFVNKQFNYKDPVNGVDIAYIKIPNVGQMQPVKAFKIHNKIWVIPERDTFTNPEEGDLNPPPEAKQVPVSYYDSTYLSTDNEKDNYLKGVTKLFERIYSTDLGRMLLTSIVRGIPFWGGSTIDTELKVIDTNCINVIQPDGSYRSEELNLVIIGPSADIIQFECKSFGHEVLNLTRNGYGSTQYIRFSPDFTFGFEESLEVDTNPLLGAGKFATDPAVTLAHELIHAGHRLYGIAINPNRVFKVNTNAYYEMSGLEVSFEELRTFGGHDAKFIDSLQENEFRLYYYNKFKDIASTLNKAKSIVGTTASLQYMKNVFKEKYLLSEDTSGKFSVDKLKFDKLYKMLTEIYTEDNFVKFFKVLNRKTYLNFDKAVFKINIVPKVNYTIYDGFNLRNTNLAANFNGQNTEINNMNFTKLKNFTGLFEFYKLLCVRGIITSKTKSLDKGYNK

| Compound | IC50 (Lethal factor) | IC50 [1] | inhibition [2] |
| --- | --- | --- | --- |
| N#C/C(=C\c1cccs1)c1nc2ccccc2[nH]1 | > 100 µM | > 100 µM |  |
| N#C/C(=C\c1c[nH]c2ccc(Br)cc12)c1nc2ccccc2[nH]1 |  | > 100 µM | 60% |
| N#C/C(=C\c1cc(-c2ccccc2)cnc1Cl)c1nc2ccccc2[nH]1 | > 100 µM | > 100 µM |  |
| COc1ccc(/C=C(\C#N)c2nc3ccccc3[nH]2)cc1OC | > 100 µM | > 100 µM |  |
| N#C/C(=C\c1c[nH]c2c1ccc1ccccc12)c1nc2ccccc2[nH]1 | > 100 µM | > 100 µM |  |
| COc1ccc(/C=C(\C#N)c2nc3ccccc3[nH]2)cc1F | > 100 µM | > 100 µM |  |
| N#C/C(=C\c1ccc(-c2ccccc2)cc1)c1nc2ccccc2[nH]1 | > 100 µM | 86 µM |  |
| N#C/C(=C\c1ccc(-c2cccs2)s1)c1nc2ccccc2s1 | > 100 µM | > 100 µM |  |
| Cc1cc(/C=C(\C#N)c2nc3ccccc3[nH]2)sc1C | > 100 µM | > 100 µM |  |
| N#C/C(=C\c1ccc(-c2cccs2)s1)c1nc2ccccc2o1 |  | > 100 µM |  |
| N#C/C(=C\c1c[nH]c2cccc([N+](=O)[O-])c12)c1nc2ccccc2[nH]1 | > 100 µM | > 100 µM |  |
| N#C/C(=C\c1ccc(-c2cccs2)s1)c1cc2ccccc2[nH]1 | > 100 µM | > 100 µM |  |
| COc1ccc(/C=C(\C#N)c2nc3ccccc3[nH]2)cc1Br | > 100 µM | > 100 µM |  |

Reference: ChEMBL document CHEMBL1933027, “Time-dependent botulinum neurotoxin serotype A metalloprotease inhibitors” (Bioorg Med Chem, 2011)
